Measured values: the RNAGym collection of RNA variant scans (doi:10.1126/science.aae0568)
This sample holds only a part of the variants without activity.

B1: tRNA (parent)
chain: GUUCCGUUGGCGUAAUGGUAACGCGUCUCCCUCCUAAGGAGAAGACUGCGGGUUCGAGUCCCGUACGGAACG

Variants of: B1
Assay: yeast fitness relative to wild type (ratio to wild type); higher = fitter; tRNA-Arg(CCU), competitive growth, 37 C, YPD
Method in brief: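 Genotype frequency changes were the basis for Darwinian fitness relative to wild type. The frequencies came from 100-nucleotide paired-end sequencing of gene amplicons from the start population and each end population of pooled yeast strains with tRNA-Arg(CCU) gene variants at the native locus. Competition ran in YPD at 37°C for 24 hours in six replicates, genotypes needed ≥ 100 starting reads, and estimates < 0.5 were set to 0.5.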

Variant | yeast fitness
GUUCCGUUGGCGAAAUGGUAACGCGUCCCCCUCCUAAGGAAAAAACUGCGGGUUCGAGUCCCGUACGGAUCG [U13A U28C G41A G44A A70U] | ≤ 0.5
GUUCCGUUGGCGAAAUGGUAACGCGUCCCCCACCUAAGGAGAAGACUGCGGGUUCGAGUCCCGUACGGAACG [U13A U28C U32A] | 0.698
GUUCCGUUGGCGAAAUGGUAACGCGUCUCCCCCCUAAGGAGAAGACUGCGGGUUCGAGUCCCAUACGGAACG [U13A U32C G63A] | 0.572
GUUCCGUUGGCGAAAUGGUAACGCGUCUCCCUCCUAAGGAGAAGACUGCGGGUCCGAGUCCCGUACGGAACG [U13A U54C] | 0.934
GUUCCGUUGGCGAAAUGGUAACGCGUCUCCCUCCUAAGGAGAAGACUGCGGGUUCGAGACCCGUACGGAACG [U13A U59A] | 0.827
GUUCCGUUGGCGCAAUGGUAACGCGUCUCCCUCCUAAGGAGAAGACUGCGGGUUCGAGUCCCGUACGGAACG [U13C] | 1.01
GUUCCGUUGGCGCGAUGGUAACGCGUCUCCCUCCUAAGGAGCAGACUGCGGGUUCGAGUCGUGUACGGAACG [U13C A14G A42C C61G C62U] | ≤ 0.5
GUUCCGUUGGCGCGAUGGUAACGAGUCUCCCGCCUACGGAGAAGACUGCGGGUUCGAGUCCCGAACGGAACG [U13C A14G C24A U32G A37C U64A] | 0.646
GUUCCGUUGGCGCUAUGGUAACGCGUCUCCCUCCUAAGGAGAAGACUGCGGGUUCGAGUCACGUACGGAACG [U13C A14U C61A] | ≤ 0.5
GUUCCGUUGGCGCACUGGUGAUGCAUGUCACUCCUAAGGAGAAGACUGCGGGUUCGCGUCCCGUACGGAACG [U13C A15C A20G C22U G25A C27G C30A A57C] | 0.542
GUUCCGUUGGCGCACUGGUAACGCGUCUCCCUCCUAAGGAGAAGAGUGCGGGUUCGAGUCCCGUACGGCACG [U13C A15C C46G A69C] | ≤ 0.5
GUUCCGUUGGCGCACUGGUAACGCGUCUCCCUCCUAAGGAGAAGACUACGGGUUCGAGUCCCGUACGGAACG [U13C A15C G48A] | ≤ 0.5
GUUCCGUUGGCGCAGUGGUAACGCGUCUACCUCCUAAGGAGAAGACUGCGGGUUCGAGUCCCGUACGGAACG [U13C A15G C29A] | 0.508
GUUCCGUUGGCGCAUAGGAAACGCGUCUCCCUCUUAAGGAGAAGACUGCGGGUUCGCGUCCCGUACGGAACG [U13C A15U U16A U19A C34U A57C] | ≤ 0.5
GUUCCGUUGGCGCAAUGGUCACGCGUCUCCCUCCUAAGGAGAAGACUGCGGGUUCGAGUCCCGUACGGAACG [U13C A20C] | 0.903
GUUCCGUUGGCGCAAUGGUACCGCGUUUCCCUCCUAAGGAGAAGACUGCGGGUUCGAGUCCCAUGCGGAACG [U13C A21C C27U G63A A65G] | ≤ 0.5
GUUCCGUUGGCGCAAUGGUACCGCGUCUCCUUCCUAAGGAGAAGACUGCGGGUUCGAGUCCCGUACGGAACG [U13C A21C C31U] | ≤ 0.5
GUUCCGUUGGCGCAAUGGUAGCGCGUCUCCGUCCUAAGGAGAAGGCUGCGGGUUCGAGUCCCGUACGGAACG [U13C A21G C31G A45G] | 0.619
GUUCCGUUGGCGCAAUGGUAGCGCGUCUCCCUCCUAAGCAGAAGACUGCAGGUUCGAGGCAUGUACGGAACG [U13C A21G G39C G50A U59G C61A C62U] | 0.502

Variant | yeast fitness
GUUCCGUUGGCGCAAUGGUAACGCGUCUCCCUCCUGAGGAGAAGAAUGAGGGUUCGAGUCCCGUACGGAACG [U13C A36G C46A C49A] | ≤ 0.5
GUUCCGUUGGCGCAAUGGUAACGCGUCUCCCUCCUAUGGAGAAGACUGGGGGUUCGAGUCCCGUACGGAACG [U13C A37U C49G] | ≤ 0.5
GUUCCGUUGGCGCAAUGGUAACGCGUCUCCCUCCUAAGGCGAAGACUGCGGGUUCGAGUCCCGUACGGAACG [U13C A40C] | 0.882
GUUCCGUUGGCGCAAUGGUAACGCGUCUCCCUCCUAAGGAGUAGACUGCGGGUCCGAGUCCCGUCCGGAACG [U13C A42U U54C A65C] | ≤ 0.5
GUUCCGUUGGCGCAAUGGUAACGCGUCUCCCUCCUAAGGAGAGGACUGCCGGUUCGAGUCCCGUACAGAACG [U13C A43G G50C G67A] | ≤ 0.5
GUUCCGUUGGCGCAAUGGUAACGCGUCUCCCUCCUAAGGAGAGGACUGCGGGAUCGAGUCCCGUACGGAACG [U13C A43G U53A] | ≤ 0.5
GUUCCGUUGGCGCAAUGGUAACGCGUCUCCCUCCUAAGGAGAUGACUGCGGGUUCGAGUCCCGUACGGAGCG [U13C A43U A70G] | 0.966
GUUCCGUUGGCGCAAUGGUAACGCGUCUCCCUCCUAAGGAGAUGAGUGCGGGUUCGAGUCCCGUACGGAACG [U13C A43U C46G] | ≤ 0.5
GUUCCGUUGGCGCAAUGGUAACGCGUCUCCCUCCUAAGGAGAAGACUGCGGGUUCGGGUCCCGUACGGAACG [U13C A57G] | 0.919
GUUCCGUUGGCGCAAUGGUAACGCGUCUCCCUCCUAAGGAGAAGACUGCGGGUUCGAGUCCCGUGCGGACCG [U13C A65G A70C] | 0.744
GUUCCGUUGGCGCAAUGGUAACGCGUCUCCCUCCUAAGGAGAAGACUGCGGGUUCGAGUCCCGUACGGACCG [U13C A70C] | 1.09
GUUCCGUUGGCGCAAUGGUAAACCGUCUCCCUCUUGAGGUGAAGACUGCGGGUUCGAGUCCCGUACGGAACG [U13C C22A G23C C34U A36G A40U] | ≤ 0.5
GUUCCGUUGGCGCAAUGGUAAGGCGUCUCCCUCCUUAGGAGAAGACUGCGGGUUCGAGUCCUGUAUGGCACG [U13C C22G A36U C62U C66U A69C] | ≤ 0.5
GUUCCGUUGGCGCAAUGGUAAUGCGUCUCCCUCCUAAGGAGAAGCCUCCGGGUUCGAGUCCCGUACGGAACG [U13C C22U A45C G48C] | ≤ 0.5
GUUCCGUUGGCGCAAUGGUAAUGCGUCUCCCUCCUAAGGAGAAGUCUGCGGGUUCGAGUCCCGUACGGAACG [U13C C22U A45U] | 0.713
GUUCCGUUGGCGCAAUGGUAAUGCGUCUCUCUCCUAAGGAGAAGACUGCGGGUUCGAGUCCCGUACGGAACG [U13C C22U C30U] | ≤ 0.5
GUUCCGUUGGCGCAAUGGUAACGUGUCUCCCUCGUAAGGAGAAGACUGCGGGUUCGAGUCCCGUACGGAACG [U13C C24U C34G] | 0.556
GUUCCGUUGGCGCAAUGGUAACGUGUCUCCCUCUUAAGGAGAAGACUGCGGGUUCGAGUCCCGUACGGAACG [U13C C24U C34U] | ≤ 0.5
GUUCCGUUGGCGCAAUGGUAACGUGUCUCCCUCCUAAGGAAAAGACUGCGGGUUCGAGUCCAGUACGGAACG [U13C C24U G41A C62A] | ≤ 0.5
